Results published in ChEMBL document CHEMBL1157852, “Modulation of doxorubicin activity in cancer cells by conjugation with fatty acyl and terpenyl hydrazones” (Eur J Med Chem, 2010).
The source made the active and inactive calls. No cut-off for these calls is given here.

Columns and labels:
HL-60 [1] = assay: Cytotoxicity against human HL60 cells assessed as increase in ROS production at 5 uM after 72 hrs by NBT reduction assay relative to control; assay type: functional
Summary of the method: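 NBT assay. HL-60 cells (0.5×10⁶/mL) or trypsinised 518A2 cells (5×10⁴/mL) pre-incubated 24 h at 37 °C, then given compound at a final 5 µM for 24 or 72 h. Medium removed; cells incubated with 0.1% NBT for 1 h (HL-60) or 4 h (518A2). Diformazan dissolved in 2 M KOH/DMSO; A630 read against 405 nm. Given as % of untreated controls; double quadruplicates.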

HL-60 [2] = assay: Cytotoxicity against human HL60 cells after 48 hrs by MTT assay; assay type: functional, cell-based; details: HL-60, 48 h
Summary of the method: (§1)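 MTT assay. Cells seeded and cultured 24 h, then exposed to compound for 24, 48 or 72 h. MTT added to a final 0.05% (HL-60, 518A2) or 0.1% (KB-V1, MCF-7) for 2 h. Formazan dissolved in 10% SDS/DMSO with 0.6% acetic acid; absorbance read at 570 nm against 630 nm background. Viability taken relative to untreated controls (100%). IC50 from concentration-response curves, mean ± SD of four independent experiments.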

HL-60 [3] = assay: Induction of apoptosis in human HL60 cells assessed as DNA ladder formation at 5 uM after 24 hrs by agarose gel electrophoresis; assay type: functional, cell-based
Summary of the method: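 HL-60 cells incubated with 5 µM compound for 24 h, then examined for DNA ladder patterns.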

518A2 = assay: Induction of apoptosis in human 518A2 cells assessed as appearance of intact mitochondria in cytosol at 5 uM after 6 hrs using JC1 dye relative to control; assay type: functional
Summary of the method: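 Mitochondrial membrane potential measured with JC-1. Cells exposed to 5 µM compound for 6 or 18 h, pelleted at 400 g, stained with 0.2× JC-1 at 37 °C for 15 min (HL-60) or 35 min (518A2), washed and resuspended in PBS. Red fluorescence (ex 585/em 590 nm) and green (ex 510/em 527 nm) read; red/green ratio relative to untreated controls (100%). Mean ± SD, four independent experiments.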

[4] = Cytotoxicity against human 518A2 cells after 24 hrs by MTT assay; assay type: functional, cell-based; details: 518A2, 24 h; summary of the method: as §1
[5] = Cytotoxicity against human vinblastine-resistant KBV1 cells after 48 hrs by MTT assay; assay type: functional, cell-based; details: KB-V1, 48 h; summary of the method: as §1
HL-60 [6] = assay: Induction of apoptosis in human HL60 cells assessed as increase of caspase 8 activity at 5 uM after 4 to 24 hrs by luminometric assay; assay type: functional, cell-based
Summary of the method: (§2)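 HL-60 and 518A2 cells treated with 5 µM compound and sampled at intervals from 1 to 24 h. Lysed in 50 mM Tris-HCl pH 7.4, 150 mM NaCl, 1% Triton X-100 with protease inhibitors for 15 min at 4 °C, spun at 800 g. Protein measured by Bradford. Caspase-3/7, -8 and -9 activities read with luminogenic peptide substrates; reported as relative luminescence.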

HL-60 [7] = assay: Cytotoxicity against human HL60 cells after 72 hrs by MTT assay; assay type: functional, cell-based; details: HL-60, 72 h; summary of the method: as §1
HL-60 [8] = assay: Induction of apoptosis in human HL60 cells assessed as increase of caspase 3 activity at 5 uM after 12 hrs by luminometric assay; assay type: functional, cell-based; summary of the method: as §2
HL-60 [9] = assay: Induction of apoptosis in human HL60 cells assessed as increase of ratio of Bax to Bcl-2 mRNA expression at 5 uM after 6 to 18 hrs by RT-PCR analysis; assay type: functional, cell-based
Summary of the method: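 Real-time PCR of bax and bcl-2 mRNA in HL-60 cells after 6 h and 18 h exposure to test compound. Each gene was normalised to GAPDH, and the bax/bcl-2 expression ratio was reported.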

MCF7 = assay: Cytotoxicity against human topotecan-resistant MCF7 cells after 72 hrs by MTT assay; assay type: functional, cell-based; details: MCF7, 72 h; summary of the method: as §1

## COc1cccc2c1C(=O)c1c(O)c3c(c(O)c1C2=O)C[C@@](O)(/C(CO)=N/NC(=O)CCCCCCCCCCC(=O)O[C@@H]1C[C@H](C)CC[C@H]1C(C)C)C[C@@H]3O[C@H]1C[C@H](N)[C@H](O)[C@H](C)O1.Cl
HL-60 [1]
  Activity: 5.9%
HL-60 [2]
  IC50: 250 nM
HL-60 [3]
  Activity: Active
518A2
  Activity: 108%
[4]
  IC50: 230 nM
[5]
  IC50: 17100 nM
HL-60 [6]
  Activity: Active
HL-60 [7]
  IC50: 110 nM
HL-60 [8]
  Activity: Active
HL-60 [9]
  Activity: Active
MCF7
  IC50: 2600 nM
